Data set [1] relates to panel of Gram-negative pathogens. Briefly: Antibacterial testing, statements in words. As to conditions: Table S2. It is filed as cell-based.
The next data set concerns E. coli ATCC 25922. Briefly: MIC antibacterial assay. It is filed as cell-based, Escherichia coli.
Another data set deals with K. pneumoniae ATCC 13883. Kind of data set: MIC antibacterial assay. It is filed as cell-based, Klebsiella pneumoniae.
The next data set has as its system A. baumannii ATCC 19606. Briefly: MIC antibacterial assay. In kind it is cell-based, Acinetobacter baumannii. Conditions: for MIC, A. baumannii 19606: 100% MHB, 90 min, 37 °C, twice in duplicate, mean ± SD.
A further data set has as its system FADDI-KP028 (MDR). Kind of data set: MIC antibacterial assay. In kind it is cell-based, K. pneumoniae. The method in brief:
(§1)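 Broth assay in 100% Mueller Hinton broth. Test compound was serially diluted from 250 to 4 μg ml−1 and mixed 1:1 by volume with a bacterial suspension of 2 × 10^6 cells per ml, then incubated 90 min at 37 °C. MIC was obtained by plotting maximal growth against concentration (Lambert and Pearson method). Run twice in duplicate; mean ± SD.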

Data set [2] deals with FADDI-AB156 (colistin-resistant, rifampin-resistant & MDR, XDR). Briefly: MIC antibacterial assay. It is filed as cell-based, A. baumannii. As to conditions: for MIC, FADDI-AB156: 100% MHB, 90 min, 37 °C, twice in duplicate, mean ± SD. Put shortly:
as §1

The test system of a further data set is A. baumannii 19606. Kind of data set: Minimum bactericidal concentration. In kind it is cell-based, Acinetobacter baumannii.
A further data set relates to A. baumannii culture. Briefly: Peptide stability in bacterial culture. As to conditions: 90 min incubation with A. baumannii culture. In kind it is in vitro ADME.
[3] abbreviates: 100% MHB, 90 min, 37 °C, twice in duplicate, mean ± SD.

In brackets after ≈: the same amount, converted by molar mass. Bridge positions count the residues as written; N and C are the ends. Square brackets hold non-standard residues; d marks the D form. I, II: the chains in the order shown. * marks the point of attachment. Ac6c = NC1(C(=O)O)CCCCC1; NHNH2 = NN*

Turning to `Fc1c(F)c(F)c(-c2c(F)c(F)c(F)c(F)c2F)c(F)c1F` [Decafluorobiphenyl], in data set [1], the “antibacterial activity of the linkers alone” value is reported as “no antibacterial activity”.

As usually defined, the MIC is the lowest concentration that inhibits growth of the organism. By MBC is commonly meant the smallest concentration meeting the test's criterion for killing. Regarding `CNC(C)C1CCC(N)C(OC2C(N)CC(N)C(OC3OCC(C)(O)C(NC)C3O)C2O)O1` (centres unmarked) [Gentamicin], the MIC in the data set with E. coli ATCC 25922 (Escherichia coli, ATCC25922, 1.5 h, read-out: MIC, E. coli 25922) was 0.9 ± 0.1 µg/mL (≈ 1.88 µM); in the data set with K. pneumoniae ATCC 13883 (Klebsiella pneumoniae, ATCC13883, 1.5 h, read-out: MIC, K. pneumoniae 13883), 0.1 ± 0.05 µg/mL (≈ 0.209 µM); in the data set with A. baumannii ATCC 19606 (Acinetobacter baumannii, ATCC19606, 1.5 h, read-out: MIC, A. baumannii 19606), 2.7 ± 0.2 µg/mL (≈ 5.65 µM); in the data set with FADDI-KP028 (MDR) (Klebsiella pneumoniae, 1.5 h, read-out: MIC, FADDI-KP028), above 250 µg/mL; in data set [2] (Acinetobacter baumannii, 1.5 h, read-out: MIC, FADDI-AB156), above 250 µg/mL. Moreover, the MBC with A. baumannii 19606 (Acinetobacter baumannii, 19606, read-out: Bactericidal MBC, A. baumannii 19606) turned out to be 4.6 ± 0.3 µg/mL (≈ 9.63 µM).

As to `Fc1c(F)c(F)c(F)c(F)c1F` [Hexafluorobenzene], the “antibacterial activity of the linkers alone” value in data set [1] is recorded as “no antibacterial activity”.

In the case of Colistin, the “MIC, A. baumannii 19606” value against A. baumannii ATCC 19606 was 0.5 ± 0.04 (0.4) μg ml^−1. Also, in data set [2], the “MIC, FADDI-AB156” value is 12.6 ± 1.6 (10.9) μg ml^−1. Moreover, the “Bactericidal MBC, A. baumannii 19606” value in the data set on A. baumannii 19606 (CFU assay, twice in duplicate, mean ± SD) is 0.8 ± 0.02 (0.7) μg ml^−1.

For the compound “I: H-[Ac6c]RPDKPRPYLPRPRPPRPVRC-NHNH2 / II: H-[Ac6c]RPDKPRPYLPRPRPPRPVRC-NHNH2 (disulfide I:21-II:21) [compound 2]”, in the data set on E. coli ATCC 25922 (setting [3]), the “MIC, E. coli 25922” value is on record as 3.1 ± 0.1 (0.6) μg ml^−1. Besides, the “MIC, K. pneumoniae 13883” value against K. pneumoniae ATCC 13883 (setting [3]) was 5.1 ± 0.8 (1.0) μg ml^−1. Further, the “MIC, A. baumannii 19606” value with A. baumannii ATCC 19606 was 30.8 ± 3.3 (5.9) μg ml^−1. The “MIC, FADDI-KP028” value against FADDI-KP028 (MDR) (setting [3]) was 111.3 ± 0.3 (21.5) μg ml^−1. Also, the “MIC, FADDI-AB156” value in data set [2] is recorded as 59.2 ± 0.2 (11.4) μg ml^−1. Moreover, the “peptide stability in A. baumannii culture (RP-HPLC trace)” value in the data set with A. baumannii culture is “reduced”.
